The text below walks through data of ChEMBL document CHEMBL1641595, “Molecular modeling based approach, synthesis and in vitro assay to new indole inhibitors of hepatitis C NS3/4A serine protease” (Bioorg Med Chem, 2011).

Converted amounts (≈) assume the structure as drawn.

Assay [1] in a line: Inhibition of HCV NS3/4A protease after 30 mins. Set-up: species or system Hepacivirus hominis. Put shortly: (§1)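 Recombinant HCV NS3/4A protease, freshly diluted to 0.5 µg/mL, was combined with test compound in DMSO. The reaction was started with FRET peptide substrate Ac-Asp-Glu-Asp(EDANS)-Glu-Glu-Abu-ψ-[COO]Ala-Ser-Lys(DABCYL)-NH2, diluted 100-fold from a DMSO stock. After 30 min at room temperature (28 °C), fluorescence was read at […]. % inhibition = 100×(Fvehicle−Fsample)/Fvehicle, with both values corrected by subtracting the substrate control.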

Assay [2] concerns Hepacivirus hominis. In words: Inhibition of HCV NS3/4A protease at 100 ug/ml after 30 mins. In short, it runs like this:
as §1

The subject of assay [3] is Hepacivirus hominis. In words: Inhibition of HCV NS3/4A protease at 50 ug/ml after 30 mins. In short, it runs like this:
as §1

The subject of assay [4] is Hepacivirus hominis. In words: Inhibition of HCV NS3/4A protease at 10 ug/ml after 30 mins. In short, it runs like this:
as §1

One may read the IC50 as the concentration needed to halve the response being measured. High values mean lower potency, low ones higher potency. In the case of `CC(C)C[C@H](NC(=O)C1(Cc2ccsc2C(=O)O)Cc2ccccc2N1)C(=O)NC(CC(F)F)C(=O)C(=O)O` (some centres not stated), the half-maximal inhibitory concentration (IC50) in assay [1] was 0.4 mg/L (≈ 0.707 µM).
The inhibition is the drop in the measured response relative to a control, in per cent. A higher inhibition goes with strong suppression. Take `O=C(O)COc1ccc(/C=C/C(=O)c2c[nH]c3ccccc23)cc1`: the IC50 in assay [1] is more than 100 mg/L. Also, the inhibition in assay [2] amounted to 51.8%; in assay [3] it was 22.9%.
As for `O=C(COc1ccc(/C=C/C(=O)c2c[nH]c3ccccc23)cc1)N[C@@H](Cc1ccccc1)C(=O)O`, the inhibition amounted to 53.7% in assay [4], 84.7% in assay [2] and 82.4% in assay [3]. Also, in assay [1], the IC50 turned out to be 9 mg/L (≈ 19.2 µM).
Regarding `O=C(COc1ccc(/C=C/C(=O)c2c[nH]c3ccccc23)cc1)Nc1ncncc1C(=O)O`, the inhibition in assay [4] was 22.4%; in assay [2], 73.7%; in assay [3], 57.2%. In addition, the IC50 in assay [1] amounted to 29 mg/L (≈ 65.5 µM).
Taken in the same sequence, the figures for `O=C(COc1ccc(/C=C/C(=O)c2c[nH]c3ccccc23)cc1)N[C@@H](Cc1c[nH]c2ccccc12)C(=O)O` were 44.5%, 82.9%, 67.2% and 19 mg/L (≈ 37.4 µM).
Taken in the same sequence, the figures for `O=C(COc1ccc(/C=C/C(=O)c2c[nH]c3ccccc23)cc1)N[C@@H](Cc1c[nH]cn1)C(=O)O` were 36.4%, 78.7%, 48.5% and 21 mg/L (≈ 45.8 µM).
Consider `CC(=O)OCCC/C(=C1/SC(=S)N(CC(=O)O)C1=O)c1ccc(Br)cc1`, for which the concentration for half-maximal inhibition (IC50) in assay [1] worked out at 6.4 mg/L (≈ 14 µM).
`O=C(COc1ccc(/C=C/C(=O)c2c[nH]c3ccccc23)cc1)Nc1ccc(C(=O)c2ccccc2C(=O)O)cc1`: the inhibition came out at 40.1% in assay [4], 80.9% in assay [2] and 72% in assay [3]. Also, in assay [1], the IC50 came out at 19 mg/L (≈ 34.9 µM).
As for `N#Cc1cncnc1NC(=O)COc1ccc(/C=C/C(=O)c2c[nH]c3ccccc23)cc1`, the IC50 in assay [1] is more than 100 mg/L. The inhibition in assay [2] was 58.4%; in assay [3], 29.4%.
`O=C(COc1ccc(/C=C/C(=O)c2c[nH]c3ccccc23)cc1)N[C@@H](Cc1ccc(O)cc1)C(=O)O`: the inhibition in assay [4] came out at 49.5%; in assay [2] it was 83.9%; in assay [3], 81.2%. In addition, in assay [1], the IC50 is 12 mg/L (≈ 24.8 µM).
